{"data": "Published values of several laboratories", "target": "Serine/threonine-protein kinase haspin (HASPIN, Homo sapiens, UniProt Q8TF76)", "Sequence (Q8TF76 1-798, as in one of the studies)": "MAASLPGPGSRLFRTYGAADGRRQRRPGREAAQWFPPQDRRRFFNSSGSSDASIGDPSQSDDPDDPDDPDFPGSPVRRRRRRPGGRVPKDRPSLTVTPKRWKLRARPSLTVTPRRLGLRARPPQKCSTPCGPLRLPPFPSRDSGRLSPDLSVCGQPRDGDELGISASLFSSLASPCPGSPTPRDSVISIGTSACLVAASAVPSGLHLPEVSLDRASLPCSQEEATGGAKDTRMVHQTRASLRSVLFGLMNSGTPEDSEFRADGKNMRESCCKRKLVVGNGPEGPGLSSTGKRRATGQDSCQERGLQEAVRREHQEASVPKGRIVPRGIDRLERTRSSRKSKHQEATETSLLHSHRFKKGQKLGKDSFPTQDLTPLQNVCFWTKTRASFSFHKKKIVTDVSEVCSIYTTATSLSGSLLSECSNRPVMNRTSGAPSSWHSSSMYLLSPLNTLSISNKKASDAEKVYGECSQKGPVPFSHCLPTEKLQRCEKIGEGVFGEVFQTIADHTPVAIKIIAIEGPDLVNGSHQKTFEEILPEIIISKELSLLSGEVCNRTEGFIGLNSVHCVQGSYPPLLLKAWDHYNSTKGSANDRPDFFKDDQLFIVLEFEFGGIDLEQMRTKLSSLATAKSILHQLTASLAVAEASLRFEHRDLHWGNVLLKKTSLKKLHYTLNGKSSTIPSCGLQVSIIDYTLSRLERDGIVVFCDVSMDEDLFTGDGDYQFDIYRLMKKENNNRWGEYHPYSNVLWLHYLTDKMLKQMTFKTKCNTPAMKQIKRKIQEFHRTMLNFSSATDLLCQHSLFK", "note": "Compare with care: the assays were run in different laboratories."}
{"Structure (SMILES)": "CSc1cccnc1N1CCN(Cc2nc3ccccc3[nH]2)CC1", "effect on": "cell-free assay", "method": "competition with immobilised ligand", "concentration": "1 µM", "remaining binding [%]": 100}
{"Structure (SMILES)": "CC1CCCN1c1nccc(-c2cnn3ncccc23)n1 (stereo not shown)", "effect on": "binding", "concentration": "1 µM", "remaining binding [%]": 21}
{"Structure (SMILES)": "O=C(c1ccc(Nc2nccc(-c3cc4ccccc4s3)n2)cc1)N1CCC(N2CCCC2)CC1", "effect on": "binding", "method": "competition with immobilised ligand", "concentration": "1 µM", "remaining binding [%]": 64}
{"Structure (SMILES)": "CCN1CCN(Cc2ccc(C(=O)Nc3ccc(C)c(Oc4ccc5c(c4)CC(=O)N5)c3)cc2C(F)(F)F)CC1", "effect on": "binding", "method": "competition with immobilised ligand", "concentration": "1 µM", "remaining binding [%]": 100}
{"Structure (SMILES)": "Nc1ncc2c(n1)-c1c([nH]c3ccc(C#CC4CC4)cc13)CCCC2", "effect on": "binding", "method": "competition with immobilised ligand", "concentration": "1 µM", "remaining binding [%]": 100}
{"Structure (SMILES)": "CN(C)c1ncc(F)c(-c2cnn3ncccc23)n1", "effect on": "binding", "concentration": "1 µM", "remaining binding [%]": 37}
{"Structure (SMILES)": "O=C(NCC1CCOCC1)c1n[nH]cc1NC(=O)c1c(F)cccc1F", "effect on": "binding", "method": "competition with immobilised ligand", "concentration": "1 µM", "remaining binding [%]": 88}
{"Structure (SMILES)": "C[C@@H]1CCN(c2nccc(-c3cnn4ncccc34)n2)C1", "effect on": "binding", "concentration": "1 µM", "remaining binding [%]": 2}
{"Structure (SMILES)": "Cn1nc(C(F)(F)F)cc1-c1cnc(N2CCc3cc(S(=O)(=O)Nc4c(F)cc(Cl)cc4F)cc(N4CCCC4=O)c32)nc1", "effect on": "cell-free assay", "method": "competition with immobilised ligand", "concentration": "1 µM", "remaining binding [%]": 68}
{"Structure (SMILES)": "CN(CCCC(F)(F)F)c1nccc(-c2cnn3ncccc23)n1", "effect on": "binding", "concentration": "1 µM", "remaining binding [%]": 11}
{"Structure (SMILES)": "C[C@@H](c1ccc(-n2cnc3c(N)ncnc32)cc1)N1CCc2nn(C)c(Cc3ccccc3)c2C1=O", "effect on": "binding", "method": "competition with immobilised ligand", "concentration": "0.1 µM", "remaining binding [%]": 79}
{"Structure (SMILES)": "CN(c1nccc(-c2cnn3ncccc23)n1)C1CC1", "effect on": "binding", "concentration": "1 µM", "remaining binding [%]": 18}
{"Structure (SMILES)": "CCC(=O)N[C@@H]1CC[C@H](C(=O)N(C)c2ccc(-c3nc4ccccc4o3)cc2)C1", "effect on": "cell-free assay", "method": "competition with immobilised ligand", "concentration": "1 µM", "remaining binding [%]": 100}
{"Structure (SMILES)": "O=C(c1ccc(Nc2ncc(Cl)c(-c3cc4ccccc4s3)n2)cc1)N1CCC(N2CCCC2)CC1", "effect on": "binding", "method": "competition with immobilised ligand", "concentration": "1 µM", "remaining binding [%]": 67}
{"Structure (SMILES)": "O=C(Nc1cnc(Oc2ccc(F)cc2)nc1)N1CCc2ncccc2[C@@H]1c1ccc(F)cc1", "effect on": "cell-free assay", "method": "competition with immobilised ligand", "concentration": "1 µM", "remaining binding [%]": 93}
{"Structure (SMILES)": "COc1ncc2cc3ccccc3nc2c1C#N", "effect on": "cell-free assay", "method": "competition with immobilised ligand", "concentration": "5 µM", "remaining binding [%]": 51}
{"Structure (SMILES)": "Cc1cc(NC(=O)c2cccc(S(F)(F)(F)(F)F)c2)cc(-n2ccn3nc(-c4cccnc4)cc23)c1", "effect on": "cell-free assay", "method": "competition with immobilised ligand", "concentration": "1 µM", "remaining binding [%]": 70.9}
{"Structure (SMILES)": "N[C@H]1CCN(c2nccc(-c3cnn4ncccc34)n2)C1", "effect on": "binding", "concentration": "1 µM", "remaining binding [%]": 0.4}
{"Structure (SMILES)": "O=C1NC(c2ccccn2)Sc2ccccc21 (stereo not shown)", "effect on": "cell-free assay", "method": "competition with immobilised ligand", "concentration": "1 µM", "remaining binding [%]": 100}
{"Structure (SMILES)": "COc1cnc(Nc2cccc(S(N)(=O)=O)c2)nc1N1CCN(c2ccccc2)CC1", "effect on": "binding", "method": "competition with immobilised ligand", "concentration": "1 µM", "remaining binding [%]": 82}
{"Structure (SMILES)": "Cc1cnc(Nc2ccc(C(=O)N3CCC(N4CCCC4)CC3)cc2)nc1-c1cc2ccccc2s1", "effect on": "binding", "method": "competition with immobilised ligand", "concentration": "1 µM", "remaining binding [%]": 83}
{"Structure (SMILES)": "CS(=O)(=O)N1CCCC(NC(=O)[C@H](CCC2CCCCC2)NC(=O)c2ccc(CNc3ncnc4c3nnn4-c3ccccc3)cc2)C1 (stereo partly shown)", "effect on": "cell-free assay", "method": "competition with immobilised ligand", "concentration": "0.1 µM", "remaining binding [%]": 100}
